Results from ChEMBL document CHEMBL1671809, “Discovery of phosphoric acid mono-{2-[(E/Z)-4-(3,3-dimethyl-butyrylamino)-3,5-difluoro-benzoylimino]-thiazol-3-ylmethyl} ester (Lu AA47070): a phosphonooxymethylene prodrug of a potent and selective hA(2A) receptor antagonist” (J Med Chem, 2011).
Values after ≈ are worked out from the molar mass of the structure shown.

Assays:
Adenosine receptor A2a [1] = biological target: T1, Adenosine receptor A2a (Homo sapiens, UniProt P29274); assay: Displacement of [3H]-ZM241385 from human adenosine A2A receptor expressed in high five cells after 30 mins by scintillation counting
T1 sequence (P29274 whole entry): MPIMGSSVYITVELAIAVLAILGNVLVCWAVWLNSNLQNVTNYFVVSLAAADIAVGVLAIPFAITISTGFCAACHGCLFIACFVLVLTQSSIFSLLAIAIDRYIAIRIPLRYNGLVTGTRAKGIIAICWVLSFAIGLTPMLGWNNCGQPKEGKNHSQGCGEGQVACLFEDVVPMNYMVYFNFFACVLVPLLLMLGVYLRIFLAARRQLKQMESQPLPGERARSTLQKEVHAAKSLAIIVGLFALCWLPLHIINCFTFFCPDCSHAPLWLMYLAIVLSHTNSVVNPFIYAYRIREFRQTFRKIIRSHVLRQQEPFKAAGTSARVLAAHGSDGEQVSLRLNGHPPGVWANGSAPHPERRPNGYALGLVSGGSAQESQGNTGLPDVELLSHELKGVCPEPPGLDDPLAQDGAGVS

Adenosine receptor A1 = biological target: T2, Adenosine receptor A1 (Homo sapiens, UniProt P30542); assay: Displacement of [3H]-DPCPX from human adenosine A1 receptor expressed in CHO cells after 30 mins by scintillation counting; assay type: cell-based
T2 sequence (P30542 whole entry): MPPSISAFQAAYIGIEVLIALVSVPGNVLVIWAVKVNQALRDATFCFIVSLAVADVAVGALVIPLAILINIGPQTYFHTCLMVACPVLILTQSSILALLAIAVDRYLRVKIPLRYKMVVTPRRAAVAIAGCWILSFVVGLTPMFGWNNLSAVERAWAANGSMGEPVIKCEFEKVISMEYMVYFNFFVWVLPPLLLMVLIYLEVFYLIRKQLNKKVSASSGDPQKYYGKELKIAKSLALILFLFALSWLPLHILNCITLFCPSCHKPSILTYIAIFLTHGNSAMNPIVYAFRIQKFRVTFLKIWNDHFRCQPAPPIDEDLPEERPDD
In short: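 CHO-hA1 membranes at 10.8 μg protein/well, pretreated with adenosine deaminase (2 U/mL, 30 min, 37 C), were incubated with 1 nM [3H]-DPCPX in 50 mM Tris/HCl pH 7.4 for 30 min at 25 C across 10 compound concentrations. Filtration on PEI-soaked GF/B, scintillation counting. Nonspecific binding by CGS15943. Ki by Cheng-Prusoff. Means of ≥2 determinations.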

Homo sapiens = species: Homo sapiens; assay: Selectivity ratio of Ki for human adenosine A1 receptor to Ki for human adenosine A2A receptor
[2] = biological target: T3, Adenosine receptor A1 (Homo sapiens) (UniProt P30542); assay: Displacement of [3H]-DPCPX from human adenosine A1 receptor expressed in CHO cells at 10 uM after 30 mins by scintillation counting; assay type: cell-based
T3 sequence (whole entry): T2 sequence (P30542 whole entry)

Liver microsomes [3] = assay: Intrinsic clearance in human liver microsomes at 1 uM after 60 mins by LC-MS/MS analysis; assay type: ADME, Microsome; details: 1 h
In short: (§1)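 Compound at 1 μM with human or rat liver microsomes (0.5 mg protein/mL) plus NADPH at 37 C. Samples at 0, 5, 15, 30 and 60 min, quenched with acetonitrile, analysed by LC-MS/MS.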

Liver microsomes [4] = assay: Intrinsic clearance in rat liver microsomes at 1 uM after 60 mins by LC-MS/MS analysis; assay type: ADME, Microsome; details: 1 h; in short: as §1
Cytochrome P450 1A2 = biological target: T4, Cytochrome P450 1A2 (Homo sapiens, UniProt P05177); assay: Inhibition of recombinant CYP1A2 after 28 mins; assay type: ADME
T4 sequence (P05177 whole entry): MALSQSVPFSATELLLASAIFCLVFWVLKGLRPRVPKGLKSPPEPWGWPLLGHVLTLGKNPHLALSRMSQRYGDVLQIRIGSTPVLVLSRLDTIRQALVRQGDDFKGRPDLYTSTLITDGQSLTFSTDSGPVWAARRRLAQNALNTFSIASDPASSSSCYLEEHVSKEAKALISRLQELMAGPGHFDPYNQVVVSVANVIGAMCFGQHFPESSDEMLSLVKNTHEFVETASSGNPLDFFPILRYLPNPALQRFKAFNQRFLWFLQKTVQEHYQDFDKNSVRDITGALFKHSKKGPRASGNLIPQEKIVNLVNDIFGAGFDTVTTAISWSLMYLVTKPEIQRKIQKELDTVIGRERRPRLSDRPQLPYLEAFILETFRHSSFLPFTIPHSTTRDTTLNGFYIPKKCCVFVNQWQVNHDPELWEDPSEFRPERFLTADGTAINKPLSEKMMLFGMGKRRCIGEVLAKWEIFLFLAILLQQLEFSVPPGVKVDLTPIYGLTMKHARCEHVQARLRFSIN
In short: (§2)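 Recombinant CYP supersomes incubated in phosphate buffer with eight compound concentrations (40-0.02 μM) and fluorogenic substrates. CYP1A2: 7-ethoxy-3-cyanocoumarin 10 μM, 28 min. CYP2C19: same substrate 50 μM, 45 min. CYP2D6: AMMC 3 μM, 45 min. CYP3A4: resorufin benzyl ether 100 μM, 30 min. Fluorescent metabolite read; IC50 relative to uninhibited controls.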

Cytochrome P450 2C9 = Cytochrome P450 2C9 (Homo sapiens, UniProt P11712); assay: Inhibition of recombinant CYP2C9 after 45 mins; assay type: ADME
Sequence of Cytochrome P450 2C9 (P11712 whole entry): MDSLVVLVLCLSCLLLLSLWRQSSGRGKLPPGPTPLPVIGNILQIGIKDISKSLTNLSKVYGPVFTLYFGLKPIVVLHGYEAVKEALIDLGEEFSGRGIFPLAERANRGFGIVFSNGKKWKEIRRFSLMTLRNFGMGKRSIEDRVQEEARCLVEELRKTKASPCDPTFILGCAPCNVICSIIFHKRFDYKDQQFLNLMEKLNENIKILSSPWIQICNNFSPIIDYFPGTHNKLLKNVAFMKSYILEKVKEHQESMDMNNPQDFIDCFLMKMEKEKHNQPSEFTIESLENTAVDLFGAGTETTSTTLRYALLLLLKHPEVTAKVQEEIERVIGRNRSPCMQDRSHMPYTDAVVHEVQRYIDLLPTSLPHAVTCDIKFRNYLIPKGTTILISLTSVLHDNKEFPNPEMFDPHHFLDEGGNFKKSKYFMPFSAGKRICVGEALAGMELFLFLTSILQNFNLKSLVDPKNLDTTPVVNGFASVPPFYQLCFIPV

Cytochrome P450 2C19 = Cytochrome P450 2C19 (Homo sapiens, UniProt P33261); assay: Inhibition of recombinant CYP2C19 after 45 mins; assay type: ADME; in short: as §2
Sequence of Cytochrome P450 2C19 (P33261 whole entry): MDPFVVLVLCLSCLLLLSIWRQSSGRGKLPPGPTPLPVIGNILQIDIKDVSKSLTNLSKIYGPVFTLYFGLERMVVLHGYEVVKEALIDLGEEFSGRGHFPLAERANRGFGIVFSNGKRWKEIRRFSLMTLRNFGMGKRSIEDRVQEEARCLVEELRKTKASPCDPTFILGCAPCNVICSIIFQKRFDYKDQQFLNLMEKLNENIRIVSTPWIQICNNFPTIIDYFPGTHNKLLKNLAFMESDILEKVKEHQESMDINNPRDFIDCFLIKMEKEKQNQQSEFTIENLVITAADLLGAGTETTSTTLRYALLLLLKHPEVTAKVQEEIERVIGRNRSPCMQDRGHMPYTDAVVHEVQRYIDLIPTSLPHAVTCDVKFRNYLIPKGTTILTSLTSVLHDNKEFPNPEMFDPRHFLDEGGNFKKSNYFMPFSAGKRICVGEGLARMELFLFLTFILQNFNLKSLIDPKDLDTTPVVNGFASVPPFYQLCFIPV

Cytochrome P450 2D6 = Cytochrome P450 2D6 (Homo sapiens, UniProt P10635); assay: Inhibition of recombinant CYP2D6 after 45 mins; assay type: ADME; in short: as §2
Sequence of Cytochrome P450 2D6 (P10635 whole entry): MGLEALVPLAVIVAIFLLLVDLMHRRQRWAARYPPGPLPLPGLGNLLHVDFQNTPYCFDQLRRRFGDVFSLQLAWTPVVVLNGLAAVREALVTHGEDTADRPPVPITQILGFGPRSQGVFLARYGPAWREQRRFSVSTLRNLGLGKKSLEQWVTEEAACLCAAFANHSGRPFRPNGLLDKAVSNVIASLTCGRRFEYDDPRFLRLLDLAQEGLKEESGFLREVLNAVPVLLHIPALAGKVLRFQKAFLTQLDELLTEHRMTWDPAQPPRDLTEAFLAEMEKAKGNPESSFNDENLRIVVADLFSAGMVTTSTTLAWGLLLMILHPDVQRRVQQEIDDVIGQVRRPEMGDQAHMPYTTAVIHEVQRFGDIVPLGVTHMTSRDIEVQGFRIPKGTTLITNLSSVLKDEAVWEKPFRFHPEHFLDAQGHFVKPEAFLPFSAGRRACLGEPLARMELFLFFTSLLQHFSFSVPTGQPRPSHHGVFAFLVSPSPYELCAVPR

Cytochrome P450 3A4 = Cytochrome P450 3A4 (Homo sapiens, UniProt P08684); assay: Inhibition of recombinant CYP3A4 after 30 mins; assay type: ADME
Sequence of Cytochrome P450 3A4 (P08684 whole entry): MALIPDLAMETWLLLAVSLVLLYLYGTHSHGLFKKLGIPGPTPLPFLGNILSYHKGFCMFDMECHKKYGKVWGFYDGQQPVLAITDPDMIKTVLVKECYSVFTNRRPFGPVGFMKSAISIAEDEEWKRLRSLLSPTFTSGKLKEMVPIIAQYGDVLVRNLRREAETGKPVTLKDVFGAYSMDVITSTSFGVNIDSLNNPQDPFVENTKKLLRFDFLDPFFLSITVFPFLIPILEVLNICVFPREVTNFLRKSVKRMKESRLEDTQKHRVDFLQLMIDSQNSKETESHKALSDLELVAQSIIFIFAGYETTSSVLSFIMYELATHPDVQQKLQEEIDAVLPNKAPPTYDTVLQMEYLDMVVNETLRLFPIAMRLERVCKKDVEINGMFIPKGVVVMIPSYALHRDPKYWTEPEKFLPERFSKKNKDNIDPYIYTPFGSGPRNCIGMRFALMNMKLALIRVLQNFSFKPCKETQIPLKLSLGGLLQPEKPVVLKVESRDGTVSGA
In short: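 Recombinant CYP supersomes incubated in phosphate buffer with eight compound concentrations (40-0.02 μM) and fluorogenic substrates. CYP3A4: resorufin benzyl ether 100 μM, 30 min. Fluorescent metabolite read; IC50 relative to uninhibited controls.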

Caco-2 = assay: Efflux ratio of permeability from basolateral to apical over apical to basolateral side in human Caco2 cells after 21 to 28 days by LC-MS/MS analysis
Mus musculus = assay: Reversal of haloperidol-induced hypolocomotion in po dosed NMRI mouse administered 30 mins before haloperidol challenge measured for 20 mins; assay type: functional
In short: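 Male NMRI mice (n = 8/group) were given compound po in 25% cremophor/saline, then haloperidol 0.63 mg/kg sc 30 min later. After 15 min they went into photocell activity boxes, and locomotion was recorded for 20 min. ED50 by sigmoidal fit with top 100 and bottom 0.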

Adenosine receptor A2a [5] = biological target: T1, Adenosine receptor A2a; assay: Displacement of [3H]-ZM241385 from human adenosine A2A receptor expressed in high five cells at 10 uM after 30 mins by scintillation counting
In short: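 hA2A membranes from baculovirus-infected High Five cells (harvested 72 h), pretreated with adenosine deaminase 2 U/mL for 30 min at 37 C. Membranes at 10.6 μg protein/well were incubated with 1 nM [3H]-ZM241385 in 50 mM Tris/HCl pH 7.4 for 30 min at 25 C. GF/B filtration, scintillation counting. Nonspecific binding by CGS15943. Percent displacement at 10 μM.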

[6] = Aqueous solubility of the compound at pH 6.9; assay type: physicochemical; details: buffer
[7] = Chemical stability of the compound assessed as half life; assay type: physicochemical
In short: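 Prodrug was dissolved in water, filtered, and diluted to approximately 0.05 mg/mL in buffers of different pH. Sealed vials were stored at 50 C to accelerate hydrolysis. Samples were diluted 1:1 with acetonitrile and analysed by HPLC for prodrug and hydrolysis products.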

Rattus norvegicus [8] = assay: Tmax in Sprague-Dawley rat assessed as 4-(3,3-Dimethyl-butyrylamino)-3,5-difluoro-N-thiazol-2-yl-benzamide level at 1.5 mg/kg, po; assay type: ADME, organism-based; set-up: dose 1.5 mg/kg, route oral; details: in vivo
In short: (§3)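 Prodrugs dosed po in aqueous 10% hydroxypropyl β-cyclodextrin (2 mL/kg) to rats; doses expressed as parent-drug equivalents; n = 3. Six tail-vein blood samples (~100 μL) taken between 5 and 420 min. Parent drug in plasma measured by HTLC-MS/MS. Profiles fitted with a one-compartment model; AUC extrapolated to infinity.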

Rattus norvegicus [9] = assay: Cmax in Sprague-Dawley rat assessed as 4-(3,3-Dimethyl-butyrylamino)-3,5-difluoro-N-thiazol-2-yl-benzamide level at 1.5 mg/kg, po; assay type: ADME, organism-based; set-up: dose 1.5 mg/kg, route oral; details: in vivo; in short: as §3
Rattus norvegicus [10] = assay: Oral bioavailability in Sprague-Dawley rat assessed as 4-(3,3-Dimethyl-butyrylamino)-3,5-difluoro-N-thiazol-2-yl-benzamide level at 1.5 mg/kg; assay type: ADME, organism-based; details: in vivo; in short: as §3
Rattus norvegicus [11] = assay: AUC in Sprague-Dawley rat assessed as 4-(3,3-Dimethyl-butyrylamino)-3,5-difluoro-N-thiazol-2-yl-benzamide level at 15 mg/kg, po; assay type: ADME, organism-based, Plasma; set-up: dose 15 mg/kg, route oral; details: in vivo; in short: as §3
Rattus norvegicus [12] = assay: Tmax in Sprague-Dawley rat assessed as 4-(3,3-Dimethyl-butyrylamino)-3,5-difluoro-N-thiazol-2-yl-benzamide level at 15 mg/kg, po; assay type: ADME, organism-based; set-up: dose 15 mg/kg, route oral; details: in vivo; in short: as §3
Rattus norvegicus [13] = assay: Cmax in Sprague-Dawley rat assessed as 4-(3,3-Dimethyl-butyrylamino)-3,5-difluoro-N-thiazol-2-yl-benzamide level at 15 mg/kg, po; assay type: ADME, organism-based; set-up: dose 15 mg/kg, route oral; details: in vivo; in short: as §3
Rattus norvegicus [14] = assay: Oral bioavailability in Sprague-Dawley rat assessed as 4-(3,3-Dimethyl-butyrylamino)-3,5-difluoro-N-thiazol-2-yl-benzamide level at 15 mg/kg; assay type: ADME, organism-based; details: in vivo; in short: as §3
[15] = Aqueous solubility of the compound at pH 4; assay type: physicochemical; details: water
Rattus norvegicus [16] = assay: Tmax in Sprague-Dawley rat assessed as 4-(3,3-Dimethyl-butyrylamino)-3,5-difluoro-N-thiazol-2-yl-benzamide level at 1.4 mg/kg, po; assay type: ADME, organism-based; set-up: dose 1.4 mg/kg, route oral; details: in vivo; in short: as §3
Rattus norvegicus [17] = assay: Cmax in Sprague-Dawley rat assessed as 4-(3,3-Dimethyl-butyrylamino)-3,5-difluoro-N-thiazol-2-yl-benzamide level at 1.4 mg/kg, po; assay type: ADME, organism-based; set-up: dose 1.4 mg/kg, route oral; details: in vivo; in short: as §3
Rattus norvegicus [18] = assay: Oral bioavailability in Sprague-Dawley rat assessed as 4-(3,3-Dimethyl-butyrylamino)-3,5-difluoro-N-thiazol-2-yl-benzamide level at 1.4 mg/kg; assay type: ADME, organism-based; details: in vivo; in short: as §3

Compound	Ki (Adenosine receptor A2a [1])	inhibition [2]	CL (Liver microsomes [3])	CL (Liver microsomes [4])	IC50 (Cytochrome P450 1A2)	IC50 (Cytochrome P450 2C19)	IC50 (Cytochrome P450 2D6)	further results
Cc1nc(NC(=O)c2ccc(NC(=O)CC(C)(C)C)cc2)sc1C	220 nM							
COc1c(C(=O)Nc2nccs2)ccc(NC(=O)CC(C)(C)C)c1F	12 nM							Ki (Adenosine receptor A1): 220 nM; Ratio Ki (Homo sapiens): 18
Cc1ccccc1C(=O)Nc1ccc(C(=O)Nc2nccs2)cc1	220 nM	47%	0.5 L/min	5 mL/min	> 40000 nM	23000 nM	> 40000 nM	IC50 (Cytochrome P450 2C9): > 40000 nM; IC50 (Cytochrome P450 3A4): 1400 nM; Ratio (Caco-2): 0.8
CCn1c(=O)c2c(nc(/C=C/c3ccc(OC)c(OC)c3)n2C)n(CC)c1=O [ISTRADEFYLLINE]			0.1 L/min	11 mL/min	> 40000 nM	> 40000 nM	> 40000 nM	ED50 (Mus musculus): 0.13 mg/kg
Cc1cc(NC(=O)CC(C)(C)C)ccc1C(=O)Nc1nccs1	200 nM	36%						
CCCC(=O)Nc1ccc(C(=O)Nc2nccs2)cc1	350 nM	54%	0.8 L/min	18 mL/min	> 40000 nM	36000 nM	> 40000 nM	IC50 (Cytochrome P450 2C9): > 40000 nM; IC50 (Cytochrome P450 3A4): > 40000 nM; Ratio (Caco-2): 0.7
CC(C)(C)CNC(=O)c1ccc(C(=O)Nc2nccs2)cc1	110 nM							
CC(C)(C)CC(=O)Nc1ccc(NC(=O)c2nccs2)cc1								inhibition (Adenosine receptor A2a [5]): 18%
CC(C)(C)CC(=O)Nc1c(F)cc(C(=O)/N=c2\sccn2COP(=O)(O)O)cc1F								solubility [6]: 8.6 mg/mL (≈ 18.6 mM); half-life [7]: > 96000 min; Tmax (Rattus norvegicus [8]): 30 min; Cmax (Rattus norvegicus [9]): 869 ng/mL; F (Rattus norvegicus [10]): 55%; AUC (Rattus norvegicus [11]): 35000 ng·h/mL; Tmax (Rattus norvegicus [12]): 24 min; Cmax (Rattus norvegicus [13]): 6413 ng/mL; F (Rattus norvegicus [14]): 66%
COc1cc(NC(=O)CC(C)(C)C)ccc1C(=O)Nc1nccs1	50 nM							Ki (Adenosine receptor A1): 1100 nM; Ratio Ki (Homo sapiens): 22
CC[C@H](C)[C@H](N)C(=O)OCn1ccs/c1=N\C(=O)c1cc(F)c(NC(=O)CC(C)(C)C)c(F)c1								solubility [15]: 19.4 mg/mL (≈ 39.1 mM); half-life [7]: 24 min; Tmax (Rattus norvegicus [16]): 54 min; Cmax (Rattus norvegicus [17]): 381 ng/mL; F (Rattus norvegicus [18]): 31%
CC(C)(C)CC(=O)Nc1ccc(C(=O)Nc2nccs2)cc1	36 nM	39%	0.7 L/min	11 mL/min	> 40000 nM	> 40000 nM	> 40000 nM	IC50 (Cytochrome P450 2C9): > 40000 nM; IC50 (Cytochrome P450 3A4): > 40000 nM; Ratio (Caco-2): 0.7
CC(C)(C)CC(=O)Nc1ccc(C(=O)Nc2ncc(Cl)s2)cc1	28 nM							Ki (Adenosine receptor A1): 220 nM
